The results in this text go back to publication PMC4128789 (Drug Design, Development and Therapy, 2014).

Where two headings read alike, the source gives them in different places.

Holding throughout (type): cell-based
In test [1] the test system is SMMC-7721 (human liver carcinoma) cells. Kind of test: MTT in vitro cytotoxicity assay, SMMC-7721. Conditions: read-out: IC50 (μM) SMMC-7721. A digest of the protocol: (§1)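 Cells grown in DMEM with 10% FBS, penicillin/streptomycin, 37°C, 5% CO2. Seeded at 10,000 (MCF-7), 5,000 (SW-1990) or 6,000 (SMMC-7721) per well for 24 h. Test compound in DMSO, diluted in medium (0.1% DMSO), given at 1.95–250 μM final for 48 h. MTT (5 mg/mL, 10% v/v) added for 4 h; formazan dissolved in DMSO; A570 read, 630 nm background. % inhibition calculated versus 0.1% DMSO control; IC50 from viability–dose plot; at least triplicate, mean ± SD.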

Test [2] has as its system SW-1990 (human pancreatic carcinoma) cells. Description: MTT in vitro cytotoxicity assay, SW-1990. Conditions: for IC50: read-out: IC50 (μM) SW-1990. Summed up: as §1
Test [3] concerns MCF-7 (human breast adenocarcinoma) cells. Description: MTT in vitro cytotoxicity assay, MCF-7. Particulars: read-out: IC50 (μM) MCF-7. A digest of the protocol:
as §1

The subject of test [4] is Human umbilical vein endothelial cell (HUVEC). Kind of test: MTT in vitro cytotoxicity assay, HUVEC. Conditions: for selectivity toward the normal cell line HUVEC compared with berberine: cancer cell lines versus HUVEC. Summed up:
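HUVEC used at passages 1–7, grown in endothelial basal medium with 3% FBS growth supplement. Seeded at 5,000 cells/well and held 24 h at 37°C, 5% CO2. Test compound in DMSO, diluted in medium (0.1% DMSO final), given at 1.95–250 μM for 48 h. MTT added for 4 h, formazan dissolved in DMSO, absorbance read at 570 nm less 630 nm. IC50 from viability versus dose; at least triplicate, mean ± SD.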

Setting [5] is: MTT assay after 48 hours of drug exposure, mean ± SD.

For “9-O-[1-(2-fluorobenzyl)-4-ethyl-1H-1, 2, 3-triazole] berberine chloride [Compound 5]”, the half-maximal inhibitory concentration (IC50) (as a rule, the concentration at which inhibition is half-maximal) is 44.5 ± 4.88 µM in test [1] (setting [5]), 64 ± 8.46 µM in test [2] (setting [5]) and 75 ± 9.35 µM in test [3] (setting [5]).
Regarding “9-O-[1-(2-methylbenzyl)-4-ethyl-1H-1, 2, 3-triazole] berberine chloride [Compound 14]”, the values for the IC50 in test [1] (setting [5]), in test [2] (setting [5]) and in test [3] (setting [5]) were 19.9 ± 2.33 µM, 23.7 ± 3.47 µM and 40.8 ± 5.92 µM, respectively. Besides, the “selectivity toward the normal cell line HUVEC compared with berberine” value in test [4] is “much better selectivity than berberine”.
As for “9-O-[1-(3-fluorobenzyl)-4-ethyl-1H-1, 2, 3-triazole] berberine chloride [Compound 6]”, the IC50 in test [1] (setting [5]) worked out at 51.5 ± 6.03 µM; in test [2] (setting [5]), 62.6 ± 7.85 µM; in test [3] (setting [5]) it was 69.9 ± 8.73 µM.
In the same order, the values of “9-O-[1-(4-fluorobenzyl)-4-ethyl-1H-1, 2, 3-triazole] berberine chloride [Compound 7]” are 54.6 ± 5.98 µM, 53.6 ± 6.33 µM and 73.5 ± 10.2 µM.
In the case of `COc1ccc2cc3[n+](cc2c1OC)CCc1cc2c(cc1-3)OCO2` [BBR, berberine, reference compound], the IC50 in test [1] (Homo sapiens, SMMC-7721, 48 h) is 68.1 ± 7.76 µM; in test [2] (Homo sapiens, SW1990, 48 h), 27.6 ± 3.04 µM; in test [4] (Homo sapiens, HUVEC, 48 h, read-out: IC50 (μM) HUVEC), 18.3 ± 2.31 µM; in test [3] (Homo sapiens, MCF7, 48 h), 122 ± 11.3 µM. Besides, the inhibition (as a rule, the share of the control response that was lost under treatment) at 62.5 µM in test [2] (Homo sapiens, SW1990, read-out: inhibition against SW-1990 cell growth) was greater than 50%.
With `COc1ccc2cc3[n+](cc2c1OCCc1cn(Cc2ccc(Br)cc2)nn1)CCc1cc2c(cc1-3)OCO2` [Compound 13, 9-O-[1-(4-bromobenzyl)-4-ethyl-1H-1,2,3-triazole] berberine chloride], the results for the IC50 in test [1] (setting [5]), in test [2] (setting [5]) and in test [3] (setting [5]) were 20 ± 2.37 µM, 30.4 ± 4.89 µM and 47.1 ± 6.93 µM, respectively.
Consider `COc1ccc2cc3[n+](cc2c1OCCc1cn(Cc2ccc(C)cc2)nn1)CCc1cc2c(cc1-3)OCO2.[Cl-]` [Compound 15, 9-O-[1-(4-methylbenzyl)-4-ethyl-1H-1,2,3-triazole] berberine chloride], for which the IC50 in test [1] (setting [5]) amounted to 39.4 ± 4.98 µM; in test [2] (setting [5]) it was 32 ± 4.23 µM; in test [3] (setting [5]), 37.8 ± 4.66 µM. Besides, in test [4], the “selectivity toward the normal cell line HUVEC compared with berberine” value was “much better selectivity than berberine”.
As to `COc1ccc2cc3[n+](cc2c1OCCc1cn(Cc2cccc(C(F)(F)F)c2)nn1)CCc1cc2c(cc1-3)OCO2` [Compound 20, 9-O-[1-(3-(trifluoromethyl)benzyl-4-ethyl-1H-1,2,3-triazole]berberine chloride], the IC50 in test [1] (setting [5]) is 32.2 ± 5.2 µM; in test [2] (setting [5]), 39.3 ± 3.76 µM; in test [3] (setting [5]), 86.2 ± 10.5 µM.
In the same order, the values of `COc1ccc2cc3[n+](cc2c1OCCc1cn(Cc2ccc(C(F)(F)F)cc2)nn1)CCc1cc2c(cc1-3)OCO2` [Compound 21, 9-O-[1-(4-(trifluoromethyl)benzyl-4-ethyl-1H-1,2,3-triazole]berberine chloride] are 23.3 ± 2.63 µM, 36.8 ± 3.45 µM and 68.1 ± 7.56 µM.
In the same order, the values of `COC(=O)c1ccc(Cn2cc(CCOc3c(OC)ccc4cc5[n+](cc34)CCc3cc4c(cc3-5)OCO4)nn2)cc1` [Compound 25, 9-O-[1-(4-methyl formatebenzyl)-4-ethyl-1H-1,2,3-triazole] berberine chloride] are 53.5 ± 5.84 µM, 165 ± 18.9 µM and 249 ± 20.1 µM.
For `COc1ccc2cc3[n+](cc2c1OCCc1cn(Cc2ccc(F)cc2F)nn1)CCc1cc2c(cc1-3)OCO2` [Compound 27, 9-O-[1-(2,4-difluorobenzyl)-4-ethyl-1H-1,2,3-triazole] berberine chloride] the same measures were 35.9 ± 4.76 µM, 69 ± 9.33 µM and 70.7 ± 6.45 µM.
On to `COc1ccc2cc3[n+](cc2c1OCCc1cn(Cc2ccc(F)c(F)c2)nn1)CCc1cc2c(cc1-3)OCO2` [Compound 29, 9-O-[1-(3,4-difluorobenzyl)-4-ethyl-1H-1,2,3-triazole] berberine chloride], for which the IC50 in test [1] (setting [5]) is 43.8 ± 5.32 µM; in test [2] (setting [5]), 38.5 ± 4.65 µM; in test [3] (setting [5]), 81.2 ± 10.4 µM.
In the same order, the values of `COc1ccc2cc3[n+](cc2c1OCCc1cn(Cc2cc(Cl)ccc2Cl)nn1)CCc1cc2c(cc1-3)OCO2` [Compound 33, 9-O-[1-(2,5-dichlorobenzyl)-4-ethyl-1H-1,2,3-triazole] berberine chloride] are 24.2 ± 3.48 µM, 38.6 ± 4.57 µM and 65.5 ± 7.22 µM.
`COc1ccc2cc3[n+](cc2c1OCCc1cn(Cc2ccc(Cl)c(Cl)c2)nn1)CCc1cc2c(cc1-3)OCO2.[Cl-]` [Compound 35, 9-O-[1-(3,4-dichlorobenzyl)-4-ethyl-1H-1,2,3-triazole] berberine chloride]: the IC50 in test [1] (setting [5]) is 16.1 ± 2.92 µM; in test [2] (setting [5]) it was 20.4 ± 2.35 µM; in test [3] (setting [5]), 30.8 ± 4.32 µM. In addition, the “IC50 against HUVECs relative to compound 32” value in test [4] (ratio to compound 32 IC50) was “four times lower than that of 32”.
